Shown are actives, neighbours in structure and some others; about 0.79% of the full set was active somewhere.
hIAP act – human IAP activation; P09923; purified human IAP, CDP-Star luminescence, 30 min; active compounds read high; 1 = vehicle-only enzyme, 0 = enzyme-free background; activation factor at 10 µM; 0.16% of 330,000 active;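 active = activation factor of the enzyme at least 2-fold when tested at 20 µM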
Target sequence (P09923 whole entry, looked up): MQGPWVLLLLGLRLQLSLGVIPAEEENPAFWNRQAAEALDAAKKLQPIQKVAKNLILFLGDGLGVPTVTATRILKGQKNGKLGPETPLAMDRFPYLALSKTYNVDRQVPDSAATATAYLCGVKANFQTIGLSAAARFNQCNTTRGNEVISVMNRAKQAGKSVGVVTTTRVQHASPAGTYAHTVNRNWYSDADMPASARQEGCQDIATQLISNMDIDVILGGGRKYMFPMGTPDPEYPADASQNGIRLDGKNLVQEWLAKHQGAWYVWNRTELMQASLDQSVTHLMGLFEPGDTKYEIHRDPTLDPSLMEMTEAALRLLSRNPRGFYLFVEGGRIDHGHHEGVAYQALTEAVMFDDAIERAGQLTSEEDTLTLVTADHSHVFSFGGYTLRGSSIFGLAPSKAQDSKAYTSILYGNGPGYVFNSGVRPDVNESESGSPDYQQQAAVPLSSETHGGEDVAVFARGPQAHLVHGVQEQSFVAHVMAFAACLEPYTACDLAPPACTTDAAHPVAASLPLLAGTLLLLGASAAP
hIAP block – blocks human intestinal alkaline phosphatase. P09923. purified IAP, CDP-Star luminescence, 30 min. inhibition, % at 10 µM. 0.12% of 330,000 active;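 active = inhibition reaching a set limit with compound at 10 µM in the primary screen, cut at about 35% in these data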;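 note: plate controls were DMSO wells with enzyme for no effect and no-enzyme buffer wells for full effect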
bIAP inh – intestinal alkaline phosphatase (bovine) inhibition. purified bovine IAP, CDP-star luminescence, 30 min. inhibition, % at 20 µM. 190,000 tested, under 10 active. AID 1019;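 active = over 50% inhibition of intestinal alkaline phosphatase at 20 µM in the single-dose screen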
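Assay system: bovine IAP enzyme; medium: DEA buffer 100 mM, pH 9.8, with MgCl2 1.0 mM, ZnCl2 0.02 mM; doses: 20 µM single dose; incubation: enzyme reaction for 30 min at room temperature; detection: CDP-star luminescence signal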
mIAP block – blocks mouse intestinal alkaline phosphatase. purified mouse IAP, CDP-Star luminescence, 30 min. inhibition, % at 10 µM. 0.2% of 330,000 active;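 active = inhibition of at least 40% at 10 µM in the primary screen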;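 note: plate controls were DMSO with enzyme for no effect and no enzyme wells for full effect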
mIAP activ – mouse IAP activation. activation factor at 10 µM. 0.24% of 330,000 active. muIAP, CDP-Star luminescence, 30 min; active compounds read high; 1 = vehicle-only enzyme signal, 0 = enzyme-free wells;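 active = activation factor of at least 2 at 20 µM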
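Assay system: mouse IAP enzyme; reagent: chemiluminescent substrate CDP-Star; dosing: test compounds delivered from DMSO solution; schedule: 30 min at room temperature; measured by: luminescence from enzymatic CDP-Star hydrolysis; controls: DMSO-only wells and no-enzyme negative control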
bIAP activator – increases bovine intestinal alkaline phosphatase activity; purified bovine IAP, CDP-star luminescence, 30 min; active compounds read high; fold of DMSO-control signal, blank-subtracted; activation factor at 20 µM; 0.17% of 200,000 active; AID 1016;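 active = activation factor of 2 or more at 20 µM, a signal rise over negative controls twice the positive control's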
hIAP act confirm – human IAP activation confirmation; shares compounds with hIAP act; purified IAP, CDP-Star luminescence, 30 min; active compounds read low; activation (%Activity, negative = activation), % at 8.3 µM; 10% of 880 active;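 active = at least twofold enzyme activation in any of six single-dose repeats, which the averaged readout prints as negative percent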
Active calls of the source: *; . = no result shown.

SMILES | hIAP act | hIAP block | bIAP inh | mIAP block | mIAP activ | bIAP activator | hIAP act confirm
Cc1ccccc1CN1CCC(n2nccc2NC(=O)CCCc2ccccc2)CC1 | 2.9* | -189.6 | . | -88.9 | 1.89 | . | 26.0
O=C(NNC(=O)c1nn(-c2ccc(F)cc2)ccc1=O)Nc1cccc(Cl)c1 | 0.601 | 39.9* | . | 16.3 | 0.837 | . | -28.0
Cc1ccc(OCCNS(=O)(=O)c2ccc(N3CCCC3=O)cc2)cc1 | 0.638 | 36.2* | 23.9 | 2.4 | 0.976 | 0.8 | -69.7
COC(=O)CN1C(=O)C(O)(CC(=O)c2ccc(C)cc2)c2ccccc21 (stereo not drawn) | 0.629 | 37.1* | 13.9 | 1.6 | 0.984 | 0.9 | 45.9
O=C(NCc1cccnc1)c1cc2ccccc2oc1=O | 1 | -0.2 | 1.2 | -5.6 | 1.06 | 1 | .
CCn1nnc(-c2ccc(N)cc2)n1 | 2.02* | -101.5 | -7.4 | -2.1 | 1.02 | 1.1 | -22.0
O=[N+]([O-])c1ccc(Nc2ccccc2)c2nonc12 | 0.615 | 38.5* | . | 20.5 | 0.795 | . | -18.0
CCCc1cc(=O)oc2cc(OC(C)C(=O)NC3CC(C)(C)NC(C)(C)C3)ccc12 (stereo not drawn) | 1.21 | -21.4 | . | -3.9 | 1.04 | . | .
O=C(NCC1CCCO1)c1ccc(Br)s1 (stereo not drawn) | 0.599 | 40.1* | . | 1.7 | 0.983 | . | 9.4
CCOC(=O)c1sc(NC(=O)/C=C/c2ccccc2)nc1C | 2.21* | -120.5 | -43.8 | 11.1 | 0.889 | 1.4 | 1.2
NC1=NCC(O)=C1c1nc2ccccc2[nH]1 | 2.01* | -101.2 | -66.5 | 6.3 | 0.937 | 1.7 | -54.8
CCc1cccc(CC)c1NC(=O)CN(CC(=O)O)CC(=O)O | 2.1* | -109.7 | . | -5.2 | 1.05 | . | -5.0
COc1ccc(NC(=O)NN2CCN(C)CC2)cc1OC | 1.14 | -13.9 | . | -3.8 | 1.04 | . | .
CCNC(=O)Cc1c(OC)ccc2cc(Br)ccc12 | 0.574 | 42.6* | 4.0 | -0.1 | 1 | 1 | 16.4
CCn1c(C)nc2cc(C(=O)NNC(=S)Nc3ccc(C)cc3)ccc21 | 2.01* | -100.9 | . | -15.3 | 1.15 | . | -47.8
O=C(NNC1=NCCC1)c1ccc(Br)cc1 | 2.61* | -160.7 | -1.0 | 2.0 | 0.98 | 1 | -43.9
S=c1nc[nH]c2c1ncn2C1CCCO1 (stereo not drawn) | 1.16 | -16.4 | . | 2.5 | 0.975 | . | .
CCCNC(=O)c1oc2ccc3c(c2c1C)C(O)CC(C)(C)O3 (stereo not drawn) | 1.01 | -0.7 | . | -2.2 | 1.02 | . | .
CC(=O)Oc1ccccc1C(=O)Nc1ccccc1C(=O)N1CCCCC1 | 0.713 | 28.7 | . | -2.5 | 1.02 | . | .
CC(CN1CCC(n2nccc2NC(=O)CCCc2ccccc2)CC1)c1ccccc1 (stereo not drawn) | 2.04* | -103.9 | . | -78.9 | 1.79 | . | -90.9
Cc1ccc(COC(=O)c2ccc3ccccc3n2)cc1 | 0.792 | 20.8 | . | 3.7 | 0.963 | . | .
COc1cc2c(cc1OC)[C@H](C)N(C(=S)Nc1ccc(F)cc1)CC2 | 2.27* | -127.0 | . | -0.4 | 1 | . | 3.0
COc1ccc(C(=O)NC(=S)Nc2nc(-c3ccc(OC)c(Br)c3)cs2)cc1Br | 0.62 | 38.0* | . | 16.0 | 0.84 | . | 1.2
N=C1c2ccccc2CN1NC(=O)c1cccc(S(=O)(=O)N2CCCCC2)c1 | 0.93 | 7.0 | 8.7 | 13.2 | 0.868 | 0.9 | .
CCOC(=O)C1Nc2ccc(OC(F)(F)F)cc2C2C=CCC12 (stereo not drawn) | 0.906 | 9.4 | . | -3.9 | 1.04 | . | .
CCN1CCN(CC(=O)Nc2c(C(=O)OC)[nH]c3cccc(Cl)c23)CC1 | . | . | -9.4 | . | . | 1.1 | .
CC(OC(=O)CNS(=O)(=O)c1ccc2ccccc2c1)C(=O)N(C)c1ccccc1 (stereo not drawn) | 0.998 | 0.2 | . | 3.3 | 0.967 | . | .
O=C1/C(=C\c2ccc(O)cc2)SC(=S)N1c1cccnc1 | 0.749 | 25.1 | 26.1 | 19.4 | 0.806 | 0.7 | .
COc1cc(OC)cc(-c2nnc(Nc3nc4c(F)cccc4s3)o2)c1 | 2.03* | -103.0 | 6.2 | 18.9 | 0.811 | 0.9 | -1.2

Assay outcomes from PubChem.
